Experimental data from PMC9574854 (Journal of Medicinal Chemistry, 2022).

Legend:
PfGSK3 = molecular target: T1, PfGSK3 (Plasmodium falciparum, UniProt O77344); experiment: KinaseSeeker split luciferase assay on PfGSK3; assay type: biochemical; conditions: for fold increase in potency on PfGSK3: compared to IKK16; for activity on PfGSK3, in words: screen at 1 μM
T1 sequence (O77344 1-440): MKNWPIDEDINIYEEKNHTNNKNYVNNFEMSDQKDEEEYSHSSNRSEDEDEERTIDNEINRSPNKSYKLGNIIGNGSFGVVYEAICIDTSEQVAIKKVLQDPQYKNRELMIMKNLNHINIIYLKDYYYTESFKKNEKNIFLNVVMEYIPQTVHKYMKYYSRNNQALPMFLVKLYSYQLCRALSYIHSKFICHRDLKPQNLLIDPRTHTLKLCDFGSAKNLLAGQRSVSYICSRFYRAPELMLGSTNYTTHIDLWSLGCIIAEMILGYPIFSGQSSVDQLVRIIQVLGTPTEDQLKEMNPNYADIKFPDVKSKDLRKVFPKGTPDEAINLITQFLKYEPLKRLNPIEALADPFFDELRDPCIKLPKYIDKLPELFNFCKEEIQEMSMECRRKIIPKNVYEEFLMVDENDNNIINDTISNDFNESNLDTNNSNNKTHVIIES
Summary of the method: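 Split-luciferase binding assay: lysate with Cfluc-PfGSK3 fusion plus Fos-Nfluc, incubated 2 h with test compound in DMSO (or DMSO control) and a kinase-specific probe. Luminescence was read immediately after luciferin reagent. % inhibition = (control − sample)/control × 100. Compounds were first counter-screened against split luciferase, then screened at 1 μM.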

PfPK6 = molecular target: T2, PfPK6 (Plasmodium falciparum, UniProt Q8IDW1); experiment: KinaseSeeker split luciferase assay on PfPK6; assay type: biochemical; conditions: for remaining activity at 1 µM: read-out: PfPK6 PoC@1 μM; for LE PfPK6 (ligand efficiency): PfPK6 pIC50/number of heavy atoms in the molecule; for activity on PfPK6, in words: screen at 1 μM; for selectivity (preference) for PfPK6 over PfGSK3: ratio of IC50 values
T2 sequence (Q8IDW1 1-305): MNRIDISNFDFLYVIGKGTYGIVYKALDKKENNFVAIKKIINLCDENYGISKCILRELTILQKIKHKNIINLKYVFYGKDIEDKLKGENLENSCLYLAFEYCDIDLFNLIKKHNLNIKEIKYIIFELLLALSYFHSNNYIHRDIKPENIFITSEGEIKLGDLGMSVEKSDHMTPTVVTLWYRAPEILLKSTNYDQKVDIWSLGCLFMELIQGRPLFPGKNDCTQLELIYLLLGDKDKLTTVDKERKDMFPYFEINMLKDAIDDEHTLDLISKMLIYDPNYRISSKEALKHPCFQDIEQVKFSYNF

468 human kinases = experiment: DiscoverX KINOMEscan panel, selectivity score; assay type: binding; conditions: for no. of kinase hits: 1 μM, 468 human kinases, PoC ≤10% (>90% inhibition); for reduction in selectivity: S10 (1 μM) compared to IKK16
HepG2 cells = experiment: HepG2 CellTiter-Glo cytotoxicity assay; assay type: cell-based, human; conditions: HepG2, 2 μM
Summary of the method: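 HepG2 cells were grown in DMEM with 10% FBS, 1% NEAA and 1% L-glutamine, without antibiotics. They were seeded at 4000 cells/well and left overnight at 37 °C, 5% CO₂. Test compound was added at 200 nM or 2 μM, in quadruplicate, with DMSO held constant, for 48 h. Viability was read by CellTiter-Glo 2 luminescence. % viability is the average of two experiments.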

[1] = rats, in words; cited from earlier work
[2] = in words; cited from earlier work

Structure (SMILES): CN1CCN(CCCNC(=O)c2ccc(Nc3nccc(-c4cc5ccccc5s4)n3)cc2)CC1 [Compound 9f, 4-((4-(Benzo[b]thiophen-2-yl)pyrimidin-2-yl)amino)-N-(3-(4-methylpiperazin-1-yl)propyl)benzamide]
- fold increase in potency on PfGSK3 (PfGSK3): 2 fold
- fold increase in potency on PfPK6 (PfPK6; compared to IKK16): ~3 fold

Structure (SMILES): Clc1ccccc1Nc1nccc(-c2cc3ccccc3s2)n1 [Compound 4d, 4-(Benzo[b]thiophen-2-yl)-N-(2-chlorophenyl)pyrimidin-2-amine]
- remaining activity at 1 µM (PfPK6): 100%

Structure (SMILES): Cc1ccc(-c2nc(Nc3ccc(C(=O)N4CCC(N5CCCC5)CC4)cc3)ncc2C)s1 [Compound 23a, (4-((5-Methyl-4-(5-methylthiophen-2-yl)pyrimidin-2-yl)amino)phenyl)(4-(pyrrolidin-1-yl)piperidin-1-yl)methanone]
- activity on PfGSK3, in words (PfGSK3): did not reach our threshold

Structure (SMILES): O=C(c1ccc(Nc2nccc(-c3cc4ccccc4s3)n2)cc1)N1CCC(N2CCCCC2)CC1 [Compound 9b, [1,4′-Bipiperidin]-1′-yl(4-((4-(benzo[b]thiophen-2-yl)pyrimidin-2-yl)amino)phenyl)methanone]
- fold increase in potency on PfPK6 (PfPK6; compared to IKK16): ~4 fold

Structure (SMILES): Clc1cccc(Nc2nccc(-c3cc4ccccc4s3)n2)c1 [Compound 4c, 4-(Benzo[b]thiophen-2-yl)-N-(3-chlorophenyl)pyrimidin-2-amine]
- remaining activity at 1 µM (PfPK6): 100%

Structure (SMILES): O=C(c1ccc(Nc2nccc(-c3ccc(Cl)s3)n2)cc1)N1CCC(N2CCCC2)CC1 [Compound 18j, (4-((4-(5-Chlorothiophen-2-yl)pyrimidin-2-yl)amino)phenyl)(4-(pyrrolidin-1-yl)piperidin-1-yl)methanone]
- LE PfPK6 (ligand efficiency) (PfPK6): 0.30

Structure (SMILES): O=C(c1ccc(Nc2nccc(-c3cccs3)n2)cc1)N1CCC(N2CCCC2)CC1 [Compound 18c, (4-(Pyrrolidin-1-yl)piperidin-1-yl)(4-((4-(thiophen-2-yl)pyrimidin-2-yl)amino)phenyl)methanone]
- activity on PfGSK3, in words (PfGSK3): inactivity

Structure (SMILES): c1ccc(CNc2nccc(-c3cc4ccccc4s3)n2)cc1 [Compound 4h, 4-(Benzo[b]thiophen-2-yl)-N-benzylpyrimidin-2-amine]
- activity on PfGSK3, in words (PfGSK3): inactive
- remaining activity at 1 µM (PfPK6): 100%
- activity on PfPK6, in words (PfPK6): inactive

Structure (SMILES): Cc1cnc(Nc2ccc(C(=O)N3CCC(N4CCCC4)CC3)cc2)nc1-c1cc2ccccc2s1 [Compound 18n, (4-((4-(Benzo[b]thiophen-2-yl)-5-methylpyrimidin-2-yl)amino)phenyl)(4-(pyrrolidin-1-yl)piperidin-1-yl)methanone]
- fold increase in potency on PfPK6 (PfPK6; compared to IKK16): 9 fold
- selectivity (preference) for PfPK6 over PfGSK3 (PfPK6): ~16 fold
- no. of kinase hits (468 human kinases): 100
- reduction in selectivity (468 human kinases): ~2 fold
- more cytotoxicity than IKK16 (HepG2 cells): ~40%

Structure (SMILES): O=C(c1ccc(Nc2ncc(Cl)c(-c3cc4ccccc4s3)n2)cc1)N1CCC(N2CCCC2)CC1 [Compound 18r, (4-((4-(Benzo[b]thiophen-2-yl)-5-chloropyrimidin-2-yl)amino)phenyl)(4-(pyrrolidin-1-yl)piperidin-1-yl)methanone]
- fold increase in potency on PfPK6 (PfPK6; compared to IKK16): 20 fold
- selectivity (preference) for PfPK6 over PfGSK3 (PfPK6): 9 fold
- no. of kinase hits (468 human kinases): 88
- reduction in selectivity (468 human kinases): ~2 fold

Structure (SMILES): O=C(c1ccc(Nc2nccc(-c3ccco3)n2)cc1)N1CCC(N2CCCC2)CC1 [Compound 18e, (4-((4-(Furan-2-yl)pyrimidin-2-yl)amino)phenyl)(4-(pyrrolidin-1-yl)piperidin-1-yl)methanone]
- activity on PfGSK3, in words (PfGSK3): inactive
- fold decrease in potency on PfPK6 (PfPK6; compared to thiophene 18c): more than 3 fold

Structure (SMILES): O=C(O)c1ccc(Nc2nccc(-c3cc4ccccc4s3)n2)cc1 [Compound 6, 4-((4-(Benzo[b]thiophen-2-yl)pyrimidin-2-yl)amino)benzoic acid]
- remaining activity at 1 µM (PfPK6): 100%

Structure (SMILES): Cn1cc(NC(=O)c2ccc(Nc3nccc(-c4cc5ccccc5s4)n3)cc2)cn1 [Compound 9k, 4-((4-(Benzo[b]thiophen-2-yl)pyrimidin-2-yl)amino)-N-(1-methyl-1H-pyrazol-4-yl)benzamide]
- activity on PfGSK3, in words (PfGSK3): no activity
- activity on PfPK6, in words (PfPK6): no activity

Structure (SMILES): O=C(NCCCN1CCOCC1)c1ccc(Nc2ncc(Cl)c(-c3ccc(Cl)s3)n2)cc1 [Compound 23e, 4-((5-Chloro-4-(5-chlorothiophen-2-yl)pyrimidin-2-yl)amino)-N-(3-morpholinopropyl)benzamide]
- IC50 (PfGSK3): < 100 nM
- no. of kinase hits (468 human kinases): 64
- reduction of promiscuity (kinase hits) (468 human kinases; compared to 23d, from 103 to 64 kinase hits): ~40%

Structure (SMILES): O=C(c1ccc(Nc2nccc(-c3ccc(COCC(F)(F)F)s3)n2)cc1)N1CCC(N2CCCC2)CC1 [Compound 18m, (4-(Pyrrolidin-1-yl)piperidin-1-yl)(4-((4-(5-((2,2,2-trifluoroethoxy)methyl)thiophen-2-yl)pyrimidin-2-yl)amino)phenyl)methanone]
- fold increase in potency on PfPK6 (PfPK6; compared to its alcohol counterpart (18l)): ~2 fold

Structure (SMILES): COc1cccc(Nc2nccc(-c3cc4ccccc4s3)n2)c1 [Compound 4f, 4-(Benzo[b]thiophen-2-yl)-N-(3-methoxyphenyl)pyrimidin-2-amine]
- remaining activity at 1 µM (PfPK6): 100%

Structure (SMILES): COc1ccccc1Nc1nccc(-c2cc3ccccc3s2)n1 [Compound 4g, 4-(Benzo[b]thiophen-2-yl)-N-(2-methoxyphenyl)pyrimidin-2-amine]
- remaining activity at 1 µM (PfPK6): 100%

Structure (SMILES): O=C(c1ccc(Nc2nccc(-c3ccc(-c4ccccc4)s3)n2)cc1)N1CCC(N2CCCC2)CC1 [Compound 18k, (4-((4-(5-Phenylthiophen-2-yl)pyrimidin-2-yl)amino)phenyl)(4-(pyrrolidin-1-yl)piperidin-1-yl)methanone]
- activity on PfGSK3, in words (PfGSK3): inactive

Structure (SMILES): O=C(c1ccc(Nc2ncc(Cl)c(-c3ccc(Cl)s3)n2)cc1)N1CCC(N2CCCC2)CC1 [Compound 23d, (4-((5-Chloro-4-(5-chlorothiophen-2-yl)pyrimidin-2-yl)amino)phenyl)(4-(pyrrolidin-1-yl)piperidin-1-yl)methanone]
- no. of kinase hits (468 human kinases): 103

Structure (SMILES): c1ccc(Nc2nccc(-c3cc4ccccc4s3)n2)cc1 [Compound 4a, 4-(Benzo[b]thiophen-2-yl)-N-phenylpyrimidin-2-amine]
- activity on PfGSK3, in words (PfGSK3): failed to inhibit
- remaining activity at 1 µM (PfPK6): 100%
- activity on PfPK6, in words (PfPK6): failed to inhibit

Structure (SMILES): O=C(c1ccc(Nc2nccc(-c3cc4ccccc4s3)n2)cc1)N1CCC(N2CCCC2)CC1 [IKK16, reference compound]
- oral bioavailability [1]: orally bioavailable
- toxicity in a resazurin-based cell viability assay [2]: low toxicity
- LE PfPK6 (ligand efficiency) (PfPK6): 0.26
- no. of kinase hits (468 human kinases): 41

Structure (SMILES): O=C(NC1CC1)c1ccc(Nc2nccc(-c3cc4ccccc4s3)n2)cc1 [Compound 9j, 4-((4-(Benzo[b]thiophen-2-yl)pyrimidin-2-yl)amino)-N-cyclopropylbenzamide]
- fold increase in potency on PfGSK3 (PfGSK3): roughly 2 fold

Structure (SMILES): Cc1cnc(Nc2ccc(C(=O)NCCCN3CCOCC3)cc2)nc1-c1ccc(Cl)s1 [Compound 23g, 4-((4-(5-Chlorothiophen-2-yl)-5-methylpyrimidin-2-yl)amino)-N-(3-morpholinopropyl)benzamide]
- activity on PfGSK3, in words (PfGSK3): did not show significant activity

Structure (SMILES): O=C(NCCCN1CCOCC1)c1ccc(Nc2nccc(-c3cc4ccccc4s3)n2)cc1 [Compound 9g, 4-((4-(Benzo[b]thiophen-2-yl)pyrimidin-2-yl)amino)-N-(3-morpholinopropyl)benzamide]
- no. of kinase hits (468 human kinases): 32

Structure (SMILES): Cc1ccc(-c2nc(Nc3ccc(C(=O)NCCCN4CCOCC4)cc3)ncc2Cl)s1 [Compound 23f, 4-((5-Chloro-4-(5-methylthiophen-2-yl)pyrimidin-2-yl)amino)-N-(3-morpholinopropyl)benzamide]
- IC50 (PfGSK3): < 100 nM
